# Assay outcomes as filed in PubChem.
# Sampled rows, rich in hits. Any-hit rate of the full collection: about 1.7%.
# Scp1 inh: Scp-1 phosphatase inhibitors, primary screen, biochemical, colorimetric, uHTS | Carboxy-terminal domain RNA polymerase II polypeptide A small phosphatase 1 (Homo … | actives 0.88% (n = 340,000) | inhibition, % at 20 µM | Recombinant Scp1, phosphopeptide, malachite green phosphate absorbance;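 active = inhibition above about 50% at 20 µM, limit read from the data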
# Target sequence (Q9GZU7 76-261 limits assumed): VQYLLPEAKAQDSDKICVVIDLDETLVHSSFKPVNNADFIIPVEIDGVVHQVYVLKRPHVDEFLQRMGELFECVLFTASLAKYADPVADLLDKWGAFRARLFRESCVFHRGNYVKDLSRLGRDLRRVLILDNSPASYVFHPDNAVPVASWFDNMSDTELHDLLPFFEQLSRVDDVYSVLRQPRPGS
#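 assay system = SCP-1 phosphatase catalytic domain, residues 76-261 | buffer or medium = 50 mM Tris acetate pH 5.5, 0.005% Tween-20, 10 mM MgCl2 | incubation = enzyme reaction 45 min at room temperature, colour 5 min, stabilisation 30 min | signal = Phosphate-binding colour reagent, absorbance read at 630 nm | measure = % inhibition at 20 µM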
# SUMO1 PPI mod: modulators of SUMO1 protein-protein interactions, primary screen, biochemical, uHTS; Small ubiquitin-related modifier 1 (Homo sapiens), P63165; inhibition, % at 20 µM; SUMO1 binding to a labelled peptide, TR-FRET, 1 h; actives 0.33% (n = 360,000); in the data active = inhibition above about 37%
# Target sequence (P63165 whole entry, looked up): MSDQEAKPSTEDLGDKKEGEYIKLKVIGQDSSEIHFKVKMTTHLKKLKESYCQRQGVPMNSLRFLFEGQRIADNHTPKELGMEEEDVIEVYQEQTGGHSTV
# STEP inh: STEP phosphatase inhibitors, primary screen, biochemical, fluorescence intensity, uHTS | Tyrosine-protein phosphatase non-receptor type 5 (Homo sapiens), P54829 | recombinant STEP, OMFP fluorogenic substrate | inhibition, % at 20 µM | actives 0.25% (n = 360,000) | AID 588621, 2011;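 active = inhibition at 20 µM, scaled per plate between control wells, above about 37%, limit read from the data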
#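 material = STEP tyrosine phosphatase | reagent = fluorogenic phosphatase substrate OMFP at 25 µM final | doses = single compound dose of 20 µM, 1% DMSO final | schedule = 20 min reaction, room temperature, in the dark | measured by = fluorescence, 480/540 nm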
# DNMT1 inh: human DNMT1 methyltransferase inhibitors, primary screen, biochemical, molecular beacon, fluorescence, HinP1I cleavage, uHTS | DNA (cytosine-5)-methyltransferase 1 (Homo sapiens), P26358 | inhibition (reported as % activation of signal), % at 10 µM | actives 0.83% (n = 360,000); in the data active = inhibition above about 50%
# LMPTP inh: LMPTP phosphatase inhibitors, primary screen, biochemical, fluorescence intensity, uHTS | recombinant LMPTP-A, OMFP fluorogenic substrate | actives 0.22% (n = 360,000) | AID 651560, 2012 | inhibition, % at 20 µM | Low molecular weight phosphotyrosine protein phosphatase (Homo sapiens), P24666;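 active = compounds that cut the enzyme signal by at least half of the control window in the single-dose screen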
# Target sequence (P24666 whole entry, looked up): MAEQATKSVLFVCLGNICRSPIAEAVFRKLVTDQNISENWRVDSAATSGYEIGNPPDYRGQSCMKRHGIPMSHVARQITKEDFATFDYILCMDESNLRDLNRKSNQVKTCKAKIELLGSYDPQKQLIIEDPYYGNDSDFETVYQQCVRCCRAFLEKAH
#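 Test system – LMPTP-A enzyme · Amount – LMPTP-A at 0.625 nM final in the reaction · Buffer or medium – Bis-Tris pH 6.0, DTT, detergent · Reagent – OMFP 400 µM · Doses – single 20 µM dose · Schedule – reaction 50 min, room temperature, dark · Detection – fluorescence intensity of OMFP turnover product · Evaluation – percent inhibition versus substrate-only and uninhibited controls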
# Scp1 confirm: Scp-1 phosphatase inhibitors, retest, confirmation, biochemical, colorimetric, single concentration; shares compounds with Scp1 inh; recombinant SCP-1 catalytic domain, phosphate release, malachite green absorbance; inhibition, % at 20 µM; actives 61% (n = 2,500); AID 540281, 2011
# MG interference: colorimetric readout interference by compounds, confirmation, artefact control for Scp-1 inhibitor project, biochemical, single concentration. shares compounds with Scp1 inh. Colorimetric interference counterscreen, malachite green absorbance 630 nm. apparent inhibition (interference), % at 20 µM. 2,500 tested, under 10 active. AID 540313, 2011;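 note: compounds added after enzyme reaction finished so only phosphate colour detection is probed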
# Scp-1 Tm shift: Scp-1 binding by thermal shift, confirmation, orthogonal assay for Scp-1 inhibitor project, biophysical, differential scanning fluorimetry | shares compounds with Scp1 inh | Recombinant SCP1, Sypro Orange thermal shift Tm | thermal shift relative to vanadate control, % at 40 µM | actives 25% (n = 1,500);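 active = substances whose mean melting-temperature shift, as a percentage of the reference inhibitor's shift, reaches about 5.3%, limit read from the data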
# Numbers stand for hits; . = inactive; / = no result shown.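 Rule for the calls, unless noted: active = inhibition of at least 30% at 20 µM; inactive = the rest.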
SMILES,Scp1 inh,SUMO1 PPI mod,STEP inh,DNMT1 inh,LMPTP inh,Scp1 confirm,MG interference,Scp-1 Tm shift
COc1ccc(N=Cc2c(O)[nH]c3ccccc23)cc1,.,.,.,.,.,/,/,/
O=C(/C=C/[C@H]1O[C@@H](n2ccc(=O)[nH]c2=O)[C@H](O)[C@@H]1O)NCCN1CCCCC1,/,.,.,.,.,/,/,/
Cc1ccccc1N(CC(=O)NCCSc1ccccn1)S(=O)(=O)c1ccccc1,.,.,.,.,.,/,/,/
COCCCNc1c2c(nc3ccccc13)CCC2,/,.,.,.,.,/,/,/
COc1cc(C(=O)N/N=C/c2ccc(OC(=O)c3ccccc3)c(OC)c2)ccc1O,.,.,.,.,.,/,/,/
CCOc1ccc(-c2nnn(CC(=O)NCc3ccccc3)n2)cc1,57.2,.,.,.,.,.,.,/
CC#CCN(Cc1ccco1)C(=O)C1CCC(=O)N(CCc2cccc(F)c2)C1 (stereo unspecified),/,.,.,.,.,/,/,/
C/C=C\C=C\C(=O)N1CC2(CC(c3cccc(NC(=O)CC)c3)=NO2)C[C@H]1C(N)=O (stereo partly specified),70,.,.,.,.,66,.,.
Cc1ccc(S(=O)(=O)N2C[C@H]3[C@H]4C(=O)N(c5ccccc5)C(=O)[C@H]4C[C@H](OC(=O)NC4CC4)[C@@]3(O)C2)cc1,/,.,.,.,.,/,/,/
C=C(C)C(=O)Nc1cccc(C2=NOC3(C2)C[C@@H](C(N)=O)N(C(=O)CCCCC)C3)c1 (stereo partly specified),83,/,/,/,/,69,.,.
CC(C)(C)OC(=O)N1CCC(C(=O)Nc2cccc(C(=O)N3CCCC3)c2)CC1,.,.,.,.,.,/,/,/
COc1ccc(/C=C2\SC(=N)N(c3nccs3)C2=O)cc1OC,.,.,.,.,.,/,/,/
O=C(COc1ccc(Cl)cc1Cl)NCc1ccco1,.,.,.,.,.,/,/,/
O=[N+]([O-])c1ccc(C(=S)N2CCC(Cc3ccccc3)CC2)cc1,.,.,.,.,.,/,/,/
N#CC1(NC(=O)COC(=O)Cc2c[nH]c3ccccc23)CCCCC1,/,.,.,.,.,/,/,/
Cc1cccc(C)c1NC(=O)CCCCCC1NC(=O)NC1C (stereo unspecified),.,.,.,.,.,.,.,/
COc1ccccc1OCCOc1ccc(/C=C2\C(=N)N3N=C(S(C)(=O)=O)SC3=NC2=O)cc1,80.0,.,.,.,.,55.7,.,6.9
COc1cc(C2/C(=C(\O)c3ccc4c(c3)CC(C)O4)C(=O)C(=O)N2CC2CCCO2)cc(OC)c1OC (stereo unspecified),.,.,.,.,.,/,/,/
Cc1ccc(OCC(=O)NNC(=O)c2ccc(F)c(S(=O)(=O)N3CCOCC3)c2)cc1C,/,.,.,.,.,/,/,/
Cc1ccc(Nc2nc(C)cc(C)n2)c(Br)c1,.,.,.,.,.,/,/,/
Cc1cc(C)cc(NC(=S)NC2CC3CCCC(C2)N3C2CC2)c1 (stereo unspecified),.,.,.,.,.,/,/,/
COc1ccc(NC(=O)c2c(C)noc2C)cc1S(=O)(=O)N1CCCCC1,/,.,.,.,.,/,/,/
O=C(NS(=O)(=O)c1ccccc1)c1cccc(Br)c1,62,.,.,.,.,.,.,/
CCOc1ccc(CCNC(=O)COC(=O)c2ccc(OC(C)C)cc2)cc1OCC,.,.,.,.,.,/,/,/
COc1ccc(CN2CCc3ccccc3C2)c(OC)c1,.,.,.,.,.,/,/,/
SMILES,Scp1 inh,SUMO1 PPI mod,STEP inh,DNMT1 inh,LMPTP inh,Scp1 confirm,MG interference,Scp-1 Tm shift
O=C(c1nc2ccc(Cl)cn2c1CN1CCCC1)N1CCc2ccccc2C1,52,.,.,.,.,36,.,.
Cc1ccc(C(=O)CSc2ccc(-c3ccncc3)nn2)cc1,.,.,.,.,.,/,/,/
O=c1[nH]cnc2c1nnn2C1OC(CO)C(O)C1O (stereo unspecified),/,.,.,.,.,/,/,/
O=C(O)CCCCCCCCCC(=O)c1cccs1,81,.,.,.,.,.,.,/
O=C(NCCc1nc2ccccc2[nH]1)c1ccc(Br)o1,61.3,.,.,.,.,.,.,/
O=C(O)CN1C(=O)/C(=C/c2ccc(N3CCCCC3)o2)SC1=S,.,.,.,.,.,/,/,/
CCCc1cc(=O)oc2cc(C)cc(OCc3nn[nH]n3)c12,.,.,.,.,.,/,/,/
O=C(O)CCN1C(=O)/C(=C2\C(=O)N(Cc3ccc(F)cc3)c3ccccc32)SC1=S,88.2,.,93.0,.,81.9,61.4,.,8.8
Cn1c(SCC(=O)O)nc2sc3c(c2c1=O)CCC3,.,.,.,.,.,/,/,/
COc1ccc(C(=O)OCC(=O)NCc2ccco2)cc1OC,56,.,.,.,.,53,.,.
COc1ccc(CCC(=O)NNC(=O)Nc2ccccc2Cl)cc1,.,.,.,.,.,/,/,/
CCOc1cc(/C=N/NC(=O)CSc2nnc(C)s2)ccc1OCc1ccccc1Cl,78,.,.,.,.,37,.,.
O=C(O)c1cccc(S(=O)(=O)Nc2ccc(-c3ccccc3)cc2)c1,.,.,.,.,.,/,/,/
COCC(=O)Nc1ccccc1C(=O)Nc1ccc(OC)cc1,.,.,.,.,.,/,/,/
COc1cccc2cc(C(=O)NCc3ccco3)c(=Nc3ccc(C(=O)O)cc3)oc12,56,.,.,.,.,32,.,.
COc1ccc(NC(=O)c2cc3c(COC(C)=O)cnc(C)c3oc2=Nc2cccc(C(=O)O)c2)c(OC)c1,89.4,.,98.3,.,.,63.9,.,.
Cc1cc(C(=O)N/N=C/C=C/c2ccc(Br)cc2)n[nH]1,52,.,.,.,.,65,.,.
Cc1cc(C(=O)N/N=C/c2ccc(-c3ccccc3Cl)o2)n[nH]1,60,.,.,.,.,58,.,.
COc1ccc(/C=C/C(=O)OCC(=O)NCc2ccco2)cc1OC,52,.,.,.,.,59,.,.
COc1ccc(C(=O)NCC(=O)OCC(=O)N2CC(C)OC(C)C2)cc1OC (stereo unspecified),.,.,.,.,.,/,/,/
COc1ccc(C(=O)NCc2nnc(SCC(=O)Nc3ccccc3OC)o2)cc1,.,.,.,.,.,/,/,/
Cc1cc(C(=O)N/N=C/c2cc(Br)ccc2OC(=O)c2ccccc2)n[nH]1,94,.,.,.,.,64,.,.
Cc1cc(C)cc(NC(=S)N2CCC(C(=O)c3ccc(F)cc3)CC2)c1,.,.,.,.,.,/,/,/
CCn1c(/C=C/c2c(C)n(CC)c3ccccc23)nc2ccccc2c1=O,.,.,.,.,.,/,/,/
